# Source: ChEMBL document CHEMBL3396991 (Eur J Med Chem, 2015)
# How the values were obtained:
# [1] = molecular target: Kappa-type opioid receptor (Rattus norvegicus, UniProt P34975); test: Displacement of [3H]U69593 from rat recombinant kappa opioid receptor expressed in CHO cells after 60 mins; type: cell-based
# Mu-type opioid receptor = Mu-type opioid receptor (Homo sapiens, UniProt P35372); test: Displacement of [3H]diprenorphine from human recombinant mu opioid receptor expressed in HEK cells after 60 mins; type: cell-based, HEK293
# [2] = molecular target: Delta-type opioid receptor (Homo sapiens, UniProt P41143); test: Displacement of [3H]DADLE from human recombinant delta opioid receptor expressed in HEK cells after 60 mins; type: cell-based, HEK293
# [3] = Selectivity ratio of Ki for human recombinant mu opioid receptor to Ki for rat recombinant kappa opioid receptor
# [4] = Selectivity ratio of Ki for human recombinant delta opioid receptor to Ki for rat recombinant kappa opioid receptor
# Outline: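 Ratio of DOR Ki to KOR Ki. […] Both assays in 50 mM Tris pH 7.4 at room temperature, eight concentrations.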
# [5] = molecular target: Kappa-type opioid receptor (Homo sapiens, UniProt P41145); test: Antagonist activity at kappa opioid receptor (unknown origin)
# Homo sapiens [6] = species: Homo sapiens; test: Selectivity ratio of Ki for mu opioid receptor (unknown origin) to Ki for kappa opioid receptor (unknown origin)
# Outline: (§1)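 Ratio of two Ki values from radioligand displacement. KOR: rat recombinant receptor in CHO cells, [³H]U69593 (1 nM), 60 min. MOR: human recombinant receptor in HEK cells, [³H]diprenorphine (0.4 nM), 120 min. Both in 50 mM Tris pH 7.4 at room temperature with eight test concentrations. Ki is the mean ± SD of at least three experiments.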
# Homo sapiens [7] = species: Homo sapiens; test: Selectivity ratio of Ki for delta opioid receptor (unknown origin) to Ki for kappa opioid receptor (unknown origin)
# Outline: as §1, with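 “DOR:” for “MOR:”, “receptor, [³H]DADLE (0.5” for “receptor in HEK cells, [³H]diprenorphine (0.4”, “three independent” for “three”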
# Mu-type opioid receptor, sequence (P35372 whole entry): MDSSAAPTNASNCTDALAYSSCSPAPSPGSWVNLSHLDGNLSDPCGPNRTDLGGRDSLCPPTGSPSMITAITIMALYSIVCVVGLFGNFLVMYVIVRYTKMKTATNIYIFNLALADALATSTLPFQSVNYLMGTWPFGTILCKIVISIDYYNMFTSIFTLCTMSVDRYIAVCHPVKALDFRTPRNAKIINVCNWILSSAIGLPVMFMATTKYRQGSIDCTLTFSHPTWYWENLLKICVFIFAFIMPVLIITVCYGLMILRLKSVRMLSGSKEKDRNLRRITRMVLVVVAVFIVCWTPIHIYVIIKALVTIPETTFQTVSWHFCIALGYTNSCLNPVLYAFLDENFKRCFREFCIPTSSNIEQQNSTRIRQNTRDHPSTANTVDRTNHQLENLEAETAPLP
# Delta-type opioid receptor, sequence (P41143 whole entry): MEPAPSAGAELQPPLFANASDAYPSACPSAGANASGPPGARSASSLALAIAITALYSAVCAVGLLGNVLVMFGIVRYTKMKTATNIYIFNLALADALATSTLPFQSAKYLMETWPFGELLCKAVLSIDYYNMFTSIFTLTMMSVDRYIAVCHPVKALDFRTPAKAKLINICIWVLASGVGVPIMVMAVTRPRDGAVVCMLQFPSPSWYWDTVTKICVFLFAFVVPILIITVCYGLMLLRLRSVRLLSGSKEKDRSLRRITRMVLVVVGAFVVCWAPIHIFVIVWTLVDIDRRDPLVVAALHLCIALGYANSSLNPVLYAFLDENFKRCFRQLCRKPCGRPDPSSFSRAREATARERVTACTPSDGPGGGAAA
# Kappa-type opioid receptor (Rattus norvegicus, UniProt P34975), sequence (P34975 whole entry): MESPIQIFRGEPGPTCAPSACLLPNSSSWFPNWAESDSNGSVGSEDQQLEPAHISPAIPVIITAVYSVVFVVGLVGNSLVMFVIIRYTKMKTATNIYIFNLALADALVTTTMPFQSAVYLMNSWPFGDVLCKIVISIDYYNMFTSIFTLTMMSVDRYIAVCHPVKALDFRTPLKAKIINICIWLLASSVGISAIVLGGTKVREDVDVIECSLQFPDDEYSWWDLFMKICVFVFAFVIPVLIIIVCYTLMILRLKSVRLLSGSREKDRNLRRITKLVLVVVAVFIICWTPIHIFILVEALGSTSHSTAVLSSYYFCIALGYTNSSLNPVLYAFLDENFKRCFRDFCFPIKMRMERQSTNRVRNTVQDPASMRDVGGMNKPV
# Kappa-type opioid receptor (Homo sapiens, UniProt P41145), sequence (P41145 whole entry): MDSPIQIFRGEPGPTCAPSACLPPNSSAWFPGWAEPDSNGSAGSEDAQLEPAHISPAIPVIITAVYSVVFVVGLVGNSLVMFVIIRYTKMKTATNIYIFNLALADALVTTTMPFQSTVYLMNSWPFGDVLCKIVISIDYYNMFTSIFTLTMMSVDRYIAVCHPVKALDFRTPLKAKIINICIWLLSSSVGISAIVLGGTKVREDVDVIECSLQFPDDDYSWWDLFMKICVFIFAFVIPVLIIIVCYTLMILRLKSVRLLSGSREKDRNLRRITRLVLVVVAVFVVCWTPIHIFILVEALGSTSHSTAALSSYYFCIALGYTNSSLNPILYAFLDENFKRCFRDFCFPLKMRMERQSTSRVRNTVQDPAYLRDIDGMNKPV
SMILES,Ki [1] [nM],Ki (Mu-type opioid receptor) [nM],Ki [2] [nM],Ratio Ki [3],Ratio Ki [4],Ki [5] [nM],Ratio Ki (Homo sapiens [6]),Ratio Ki (Homo sapiens [7])
CC(C)[C@@H](CN1CC[C@@](C)(c2cccc(O)c2)[C@@H](C)C1)NC(=O)[C@H]1Cc2ccc(OCCCF)cc2CN1,8.19,57.5,72.9,7,8.9,,,
CC(C)[C@@H](CN1CC[C@@](C)(c2cccc(O)c2)[C@@H](C)C1)NC(=O)[C@H]1Cc2ccc(O)cc2CN1CCCF,1.62,19.6,254,12.2,159,,,
CC(C)[C@@H](CN1CC[C@@](C)(c2cccc(O)c2)[C@@H](C)C1)NC(=O)[C@H]1Cc2ccc(O)cc2CN1CCF,5.51,13.2,72.8,2.4,13.2,,,
CC(C)[C@@H](CN1CC[C@@](C)(c2cccc(O)c2)[C@@H](C)C1)NC(=O)[C@H]1Cc2ccc(O)cc2CN1 [JDTIC],0.32,,,,,,,
Cc1cc(C)cc([C@@H]2CCCN2Cc2ccc(Oc3ccc(C(N)=O)cc3F)cc2)c1 [ATICAPRANT],,,,,,0.8,30,194
CC(C)[C@@H](CN1CC[C@@](C)(c2cccc(O)c2)[C@@H](C)C1)NC(=O)[C@H]1Cc2ccc(OCCF)cc2CN1,24,63.1,81.3,2.6,3.4,,,
